Assay [1] in a line: inhibitors of TNFa-induced NFkB p65 translocation, primary screen, imaging, HUVEC, MLSMR starter and 10KST1 sets (AID 438;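 active = inhibition above 20% together with a positive visual image hit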;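 note: compound added about 3h40 before a 20 min TNFalpha stimulation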;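 for inhibition: signal is the nuclear over cytoplasmic p65 intensity ratio per well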). The conditions noted are these: HUVEC TNFa-induced p65 nuclear translocation; cell count: measured here: nuclei count (cytotoxicity indicator), at 2.08 µM; inhibition: at 2 µM, stronger effect = higher value, 0% TNFa-plus-vehicle, 100% no-TNFa wells.
Assay [2] can be described thus: inhibitors of E-selectin induction by TNFa, primary screen, imaging, HUVEC, immunofluorescence, MLSMR starter and 10KST1 sets (AID 487;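 active = visually confirmed hit in the image check and inhibition above 20%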;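 for inhibition: signal is fraction of cell area covered by stained E-selectin grains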;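 for nuclei count: 100% = median nuclei count of all wells on the same plate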). The note with it: HUVEC TNFalpha-induced E-selectin immunofluorescence imaging, at 2 µM; inhibition: stronger effect = higher value; nuclei count: measured here: cell number, toxicity.
A short description of assay [3]: DUSP6 inhibitors restoring Erk phosphorylation by chemical complementation, primary imaging in DUSP6-transfected HeLa (AID 609;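 active = compounds giving at least 50% inhibition in the cell-based MKP-3 phosphatase rescue imaging test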;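 for inhibition: phospho-Erk level distribution per well compared with pooled transfected vehicle control wells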). The conditions noted are these: HeLa MKP-3 transfected, phospho-Erk imaging KS statistic, at 10 µM, cells stimulated with TPA for 15 min.
The target in assay [4] is Dual specificity protein phosphatase 6 (Homo sapiens) (UniProt Q16828). The assay is described as above. The conditions noted are these: HeLa MKP-3 transfected, phospho-Erk imaging KS statistic; at 10 µM; stronger effect = higher value; cells stimulated with TPA for 15 min.
Assay [5] concerns the target Voltage-gated potassium channel subunit beta-2 (Rattus norvegicus) (UniProt P62483). As to the kind of experiment: KvBeta enzyme negative modulators, primary screen, biochemical, NADPH fluorescence (AID 622;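 active = fluorescence slope higher than the sample average by over 3 SD, cut at about -0.22 in these data, passing the limit was not always enough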;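 note: slope of raw intensity against log time taken from 70 to 1610 s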). The conditions noted are these: recombinant KvBeta, 4-cyanobenzaldehyde reduction, at 10 µM, stronger effect = higher value.
Assay [6] shares this target. As to the kind of experiment: KvBeta positive modulators, primary screen, biochemical, NADPH fluorescence (AID 623).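 Note: fluorescence intensity change per second fitted from 20 to 320 s.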 The conditions noted are these: Recombinant KvBeta, NADPH fluorescence decrease slope, 10 min; at 10 µM; stronger effect = lower value.
Assay [7] addresses Muscarinic acetylcholine receptor M4 (Homo sapiens) (UniProt P08173). As to the kind of experiment: compounds altering M4/GIRK thallium flux, either direction, primary screen, M4 allosteric agonist project, cell-based, HEK293 M4/GIRK, BTC-AM (AID 625;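 active = fluorescence slope after compound addition differing from the mean of all tested samples at 99.7% confidence, mostly higher but some lower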;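 note: thallium influx through GIRK channels coupled to M4 in HEK293 cells with BTC-AM dye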). The conditions noted are these: at 10 µM, actives lie on both sides. Summed up:
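Material: HEK293 cells with M4 receptor and GIRK channels; Times: cells overnight at 37 °C, BTC-AM loading 1 h, reads 2 min total; Technique: kinetic BTC-AM fluorescence sampled at 1 Hz, 10 s pre-addition baseline; Read-out basis: slope over 15–24 s of trace normalized to starting intensity; Controls: carbachol positive, DMSO negative.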

Assay [8] in a line: inhibitors of larval lipid processing in zebrafish, primary screen, whole organism, PED6 fluorescence, gall bladder and intestine (AID 686;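 active = a full or partial loss of lipid-probe fluorescence in the fish gall bladder, intestine or both, judged by eye; inactive = no fluorescence loss, or compound toxic to the fish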;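 note: larvae 5 to 7 days old with five fish per well; signal comes from phospholipase A2 cleavage of quenched PED6 carried via bile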). The note with it: Zebrafish larvae PED6 lipid processing, fluorescence scoring; screened at 20 µM (by protocol). In outline:
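Incubation: overnight exposure of larvae to compound plus PED6 / Test system: live zebrafish larvae aged 5-7 days, whole organism / Amount: 5 larvae per well / Read-out basis: visual per-well fluorescence inhibition score / Signal: visual fluorescence microscopy scoring of gall bladder, gut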

Assay [9] in a line: inhibitors of Chlamydomonas gravitaxis, primary screen, whole organism, Chlamydomonas reinhardtii, WT vs cilia-less mutant, absorbance, 96-well (AID 463189;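 active = inhibition at or above 50% relative to wild type and mutant plate controls; inactive = inhibition below 50%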;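 note: 0% = wild type cc124 cells in DMSO and 100% = ciliumless bld1 mutant cells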). The conditions noted are these: OD600 absorbance, 2 days, at 10 µM, stronger effect = higher value.
[10] abbreviates: measured here: cell density z-score.
Where [11] appears, read: measured here: nuclear c-Myc green intensity z-score.
Setting [12] is: measured here: nuclear pErk red intensity z-score, stronger effect = higher value.

The structures appear in SMILES notation. Active and inactive are the calls of the source.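 Rule for the calls, unless noted: active = NADPH fluorescence slope more negative than the mean of all samples by about 3 SD, 99.7% confidence; inactive = the rest.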

One may read the inhibition as the relative decrease from the control value, in per cent.

Muscarinic acetylcholine receptor M4 (Homo sapiens), sequence (P08173 whole entry, looked up): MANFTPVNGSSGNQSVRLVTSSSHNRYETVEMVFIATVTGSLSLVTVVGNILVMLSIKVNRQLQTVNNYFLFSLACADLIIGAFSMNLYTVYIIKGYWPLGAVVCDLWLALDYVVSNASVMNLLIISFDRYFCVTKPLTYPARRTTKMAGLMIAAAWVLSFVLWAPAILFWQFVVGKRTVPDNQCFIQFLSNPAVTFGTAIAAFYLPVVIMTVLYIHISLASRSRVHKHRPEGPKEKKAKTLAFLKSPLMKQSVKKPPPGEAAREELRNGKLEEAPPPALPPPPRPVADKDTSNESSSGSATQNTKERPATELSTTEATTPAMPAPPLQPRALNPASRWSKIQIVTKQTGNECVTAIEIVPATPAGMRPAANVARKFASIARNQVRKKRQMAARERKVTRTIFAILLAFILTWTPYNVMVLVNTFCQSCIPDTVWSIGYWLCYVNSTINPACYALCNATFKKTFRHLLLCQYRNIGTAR
Voltage-gated potassium channel subunit beta-2 (Rattus norvegicus), sequence (P62483 whole entry, looked up): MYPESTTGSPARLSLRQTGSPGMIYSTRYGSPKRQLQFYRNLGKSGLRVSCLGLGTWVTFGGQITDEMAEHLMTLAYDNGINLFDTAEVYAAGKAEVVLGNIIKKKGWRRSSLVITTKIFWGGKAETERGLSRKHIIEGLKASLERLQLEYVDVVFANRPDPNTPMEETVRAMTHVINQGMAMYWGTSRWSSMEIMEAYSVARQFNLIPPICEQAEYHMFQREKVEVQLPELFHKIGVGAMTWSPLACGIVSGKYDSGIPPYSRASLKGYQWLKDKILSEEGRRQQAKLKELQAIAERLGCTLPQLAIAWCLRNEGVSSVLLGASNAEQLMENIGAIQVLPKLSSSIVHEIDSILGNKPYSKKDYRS
Dual specificity protein phosphatase 6 (Homo sapiens), sequence (Q16828 whole entry, looked up): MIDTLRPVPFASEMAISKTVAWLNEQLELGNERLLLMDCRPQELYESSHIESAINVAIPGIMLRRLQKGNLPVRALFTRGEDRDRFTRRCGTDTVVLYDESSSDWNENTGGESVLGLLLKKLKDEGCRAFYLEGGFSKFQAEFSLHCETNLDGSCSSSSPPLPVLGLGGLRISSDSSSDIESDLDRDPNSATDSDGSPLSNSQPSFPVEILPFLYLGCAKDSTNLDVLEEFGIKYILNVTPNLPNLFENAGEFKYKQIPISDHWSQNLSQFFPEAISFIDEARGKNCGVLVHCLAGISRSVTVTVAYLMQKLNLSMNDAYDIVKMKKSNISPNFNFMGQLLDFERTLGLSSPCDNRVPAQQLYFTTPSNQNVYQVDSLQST

`O=C(c1ccccc1)n1c(=S)nc2ccccn21`: the cell count in [1] was determined as 751. Also, the inhibition in assay [1] was -1.4% (inactive); in assay [2] it was -18.3% (inactive); in assay [4], 7.21% (inactive); in [9], 3.62% (inactive). Moreover, in assay [2], the nuclei count was 144%. In addition, the z-score in [3] (setting [10]) was 0.295; in assay [3] (setting [11]) it was -2.19; in [3] (setting [12]) it was 0.415. In addition, the fluorescence slope was -0.421 (inactive) in [5] and 0.00539 (inactive) in assay [7]. Besides, in assay [6], the NADPH fluorescence slope was -3.2e-05 (inactive). Further, the molecule was classed as inactive in assay [8].
In the case of `Cc1cc(=O)oc(C)c1C(=O)NCCc1ccccc1`, the cell count in assay [1] is 661. Moreover, the inhibition in assay [1] was 9.3% (inactive); in assay [2], -1% (inactive); in assay [4], 5.35% (inactive); in [9], -7.3% (inactive). For the same molecule, the nuclei count in assay [2] is 109%. Also, the z-score in [3] (setting [10]) was -0.903; in assay [3] (setting [11]), 1.05; in [3] (setting [12]), 0.63. For the same molecule, the fluorescence slope in assay [5] was -0.433 (inactive); in [7], 0.00484 (inactive). In addition, the NADPH fluorescence slope in assay [6] was -4.2e-05 (inactive). In assay [8], the outcome was inactive.
For `Cn1c(NCc2ccccc2)nc2c1c(=O)n(Cc1ccccc1)c(=O)n2C`, in [1], the cell count turned out to be 694. The inhibition in assay [1] is -5.5% (inactive); in [2], -54.8% (inactive); in assay [4], 5.95% (inactive); in assay [9], 6.49% (inactive). For the same molecule, in assay [2], the nuclei count came to 172%. The results for the z-score in assay [3] (setting [10]), in [3] (setting [11]) and in [3] (setting [12]) were 0.899, -0.674 and 1.21, respectively. Further, the fluorescence slope in [5] is -0.461 (inactive); in [7] it was 0.00535 (inactive). Also, in assay [6], the NADPH fluorescence slope is -8.2e-05 (inactive). For the same molecule, the molecule was called inactive in [8].
In the case of `c1nc(NC2CCCCC2)c2[nH]cnc2n1`, in [1], the cell count was found to be 743. Besides, the inhibition in assay [1] is -1.9% (inactive); in assay [2] it was -76.5% (inactive); in assay [4], 9.91% (inactive); in [9], 3.23% (inactive). Moreover, the nuclei count in assay [2] is 168%. The z-score in assay [3] (setting [10]) is -1.06; in [3] (setting [11]), 0.0486; in assay [3] (setting [12]), -0.156. The fluorescence slope in assay [5] was -0.483 (inactive); in [7], 0.00575 (inactive). Besides, the NADPH fluorescence slope in assay [6] was -6.4e-05 (inactive). Moreover, the outcome in assay [8] was inactive.
`COc1ccccc1C(=O)NCC(=O)n1nc(C)cc1C`: the cell count in assay [1] is 542. The inhibition in [1] was -13.5% (inactive); in assay [2], -24% (inactive); in assay [4], 19.8% (inactive); in assay [9] it was -1.54% (inactive). The molecule also displayed a nuclei count in assay [2] of 146%. Moreover, the values for the z-score in assay [3] (setting [10]), in assay [3] (setting [11]) and in [3] (setting [12]) were 0.666, 0.744 and -0.112, respectively. Besides, the values for the fluorescence slope in [5] and in assay [7] were -0.331 (inactive) and 0.0067 (inactive), respectively. The NADPH fluorescence slope in assay [6] was -5.1e-05 (inactive). The result in assay [8] was inactive.
Regarding `Cc1cccc(C)c1OCC(=O)Nc1cccc(-c2nnc(-c3ccccc3)o2)c1`, the cell count in [1] worked out at 634. For the same molecule, the inhibition was -2.9% (inactive) in assay [1], 27.8% (inactive) in assay [2], -9.53% (inactive) in [4] and -17.1% (inactive) in [9]. Besides, in assay [2], the nuclei count turned out to be 82.9%. Further, the z-score was -2.16 in [3] (setting [10]), 1.5 in assay [3] (setting [11]) and 0.715 in [3] (setting [12]). The results for the fluorescence slope in assay [5] and in [7] were -0.492 (inactive) and 0.00887 (inactive), respectively. The NADPH fluorescence slope in assay [6] is -4.2e-05 (inactive). Also, the outcome in assay [8] was inactive.
`COC(=O)c1[nH]c2cc(OC)ccc2c1NC(=O)CN1CCN(c2cccc(C)c2)C(C)C1` (stereo not given): the cell count in assay [1] is 670. Besides, the inhibition in assay [1] is 1% (inactive); in [2] it was -108% (inactive); in assay [4] it was -1.12% (inactive); in [9], 4.21% (inactive). The molecule further showed a nuclei count in assay [2] of 166%. The results for the z-score in [3] (setting [10]), in assay [3] (setting [11]) and in assay [3] (setting [12]) were -0.376, -0.924 and -0.753, respectively. Also, the fluorescence slope in [5] is -0.429 (inactive); in assay [7] it was 0.0042 (inactive). In addition, the NADPH fluorescence slope in assay [6] was -3.4e-05 (inactive). Also, the call in assay [8] was inactive.
Regarding `CC1(C)Cc2c(c(-c3ccco3)[nH]c(=O)c2C#N)CS1`, the cell count in assay [1] was 706. The inhibition is -0.5% (inactive) in assay [1], -101% (inactive) in assay [2], -11.5% (inactive) in [4] and 3.67% (inactive) in assay [9]. Further, the nuclei count in assay [2] stood at 143%. Also, the z-score in [3] (setting [10]) was found to be 0.203; in [3] (setting [11]) it was 0.427; in [3] (setting [12]) it was 1.52. Moreover, the fluorescence slope in assay [5] is -0.388 (inactive); in assay [7] it was 0.00494 (inactive). Moreover, in [6], the NADPH fluorescence slope was -9.3e-05 (inactive). In addition, the molecule was classed as inactive in assay [8].
`CCCOc1cccc(C2/C(=C(/O)c3ccc(F)cc3)C(=O)C(=O)N2CCN(C)C)c1` (stereo not given): the cell count in assay [1] stood at 676. Also, the inhibition in assay [1] was -13.2% (inactive); in assay [2], -51.1% (inactive); in assay [4], -2.91% (inactive); in [9], 12.9% (inactive). The molecule further returned a nuclei count in assay [2] of 132%. Moreover, the z-score in [3] (setting [10]) is 0.0201; in assay [3] (setting [11]), -1.18; in [3] (setting [12]), -0.732. The values for the fluorescence slope in assay [5] and in [7] were -0.478 (inactive) and 0.00611 (inactive), respectively. The NADPH fluorescence slope in assay [6] was -2.8e-05 (inactive). In addition, in [8], the call was inactive.
`CC(C)c1nc(N2CCOCC2)c(C#N)c2c1COC(C)(C)C2`: the cell count in assay [1] is 535. For the same molecule, the inhibition in assay [1] is -5.2% (inactive); in assay [2], -79.8% (inactive); in [4], -9.53% (inactive); in assay [9], -30% (inactive). Further, in [2], the nuclei count worked out at 110%. Besides, the z-score is 0.188 in [3] (setting [10]), -0.524 in assay [3] (setting [11]) and -1.28 in assay [3] (setting [12]). Also, the fluorescence slope in assay [5] was -0.424 (inactive); in assay [7] it was 0.00516 (inactive). For the same molecule, the NADPH fluorescence slope in assay [6] is 4.6e-06 (inactive). Besides, in assay [8], the molecule was called inactive.
